Measured values taken from the EternaBench riboswitch data.

System: MS2 coat protein
Test: apparent Kd, MS2 coat protein; higher = weaker binding; RNA-MaP array; FMN 200 µM where present
In short: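 Stalled E. coli RNA polymerase transcribed each design on Illumina sequencing-chip clusters. The clusters were titrated with SNAP-549-labelled MS2 coat protein, starting at 0.7 or 1.5 nM and doubling up to 3 µM, first without ligand and then with constant ligand, in 100 mM Tris-HCl pH 7.5, 80 mM KCl, 4 mM MgCl2, BSA, DTT, yeast tRNA and Tween-20. Green signal was normalised to red-channel RNA signal and to the control-cluster median Fmax. The apparent Kd is the median of filtered binding-curve fits made for each cluster.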

[1] = designed as: OFF switch for flavin mononucleotide, no ligand
[2] = ligand present: flavin mononucleotide, designed as: OFF switch for flavin mononucleotide
[3] = designed as: ON switch for flavin mononucleotide, no ligand
[4] = ligand present: flavin mononucleotide, designed as: ON switch for flavin mononucleotide

Row | Sequence | apparent Kd [1] [nM] | apparent Kd [2] [nM] | apparent Kd [3] [nM] | apparent Kd [4] [nM]
1 | GUUUUUUGUCAUGUACAUGAGGAACAUGAGGAUCACCCAUGUAGAAGGAAUUUUUUUAAGUUUAGUUAGGAUAUACAUAUAUUG | 50.6 | 31.9 | – | –
2 | UGUUUGUGACAGAAGGGCAUUUACAUGAGGAUCACCCAUGUUCAUCAUUGCAGGAUAUGUAUUUCAUGAGGAUCACCUAUGCUC | – | – | 201 | 71.1
3 | AACAGUAGAGGAUAUACAUGAGGAUCACCCAUGUGAGAAUUAAGUGGCGUACCACUAAGUAGAAGGCUACUGGA | 96.9 | 235 | – | –
4 | UCGCUCCGUGUAGGAUAUCGUUGUAUUCUGCGGCGAGAAGGACAUGAGGAUCACCCAUGUAUGUUAUUAUCACGCGUGGCGCAA | 21 | 18.9 | – | –
5 | CUCUUGUAAGGAUAUCACCACACAAAAAAAAAAAAGUGUGGUGAGAAGGUACAUGAGGAUCACCCAUGUACUAA | 23 | 22.5 | – | –
6 | AUAUAUAGUGUGAGGAUAUGCUGGUCCUUGGAUCAGCAGAAGGCACAUGAGGAUCACCCAUGUAGUUAAAUAUA | 36 | 107 | – | –
7 | AGAAACUACGAGAAGGACAUGUGGUCCUUCAGUUACAUGAGGAUCACCCAUGUAGGAUAUAAAAGUUUCAGGAUCGUGAGAUCA | 6.78 | 7.1 | – | –
8 | UCCUGGCGAGGAUAUACAAUGUUUUUCGCGUGUAGUUGGAAACAUGAGGAUCACCCAUGUAGAAGGUGCUACUG | 32.6 | 25.6 | – | –
9 | AUUUCGUUAGCAGGAUAUGGACAGGCCUGUCCGUAUUGAGUCAGUAACAUGAGGAUCACCCAUGUCCAGAAGGGCUCGAAGGGA | 11.2 | 12.3 | – | –
10 | UCGGCGCGAGGAUAUACGUUUGCUUUUUAGGAUCGUGGCGUACAUGAGGAUCACCCAUGUAGAAGGCGCGCCGC | 13.8 | 20.3 | – | –
11 | GUAGCAUACCGAGGAUAUUCAGGGCGUGGAUAGACAUGAGGAUCACCCAUGUGGCGAAAGCCUAGGGAGAAGGCGGAAUGCUAC | – | – | 26.9 | 17.6
12 | AAGGGCGUGAUAACGCUCAUUAAAACAUGAGGAUCACCCAUGUAGGAUAUCCUACCGAAAUGGUAGGAGAAGGACAAGCAAUGA | 21.9 | 20.8 | – | –
13 | UCCAAACAUGAGGAUCACCCAUGUGAGGAUAUGAUACUAUGUACUUCGGUACAUAGUAUCAGAAGGCACAUCCA | 13.6 | 22.2 | – | –
14 | GGGUACAUCGGAGGAUAUCAUGUAAAUACAUGAGGAUCACCCAUGUCGAUGGAGACAUCGGAGAUUGAGAAGGCCGAUGGACCG | – | – | 163 | 8.74
15 | UGUGCGUUGAUCUUCGAUCGGUGUACAUGAGGAUCACCCAUGUAGGAUAUUCAAAGACGCAGAUAGGAGAAGGACAUCGGAUUU | 18.8 | 17 | – | –
16 | CUAAAUCAUGUAGGAUAUGCGUGGCGAAGCUAUGCAGAAGGACAUGAGGAUCACCCAUGUUUUUCCGUCUGCGUACAGACGGAA | 259 | 260 | – | –
17 | GGCGGUGAUCUAUUAGGACACAUGAGGAUCACCCAUGUGACAGAGGAUAUACGGAACUUUGGAUAGUAGAAGGCUGUCGCAAAA | 315 | 119 | – | –
18 | UGUUGUAUUACAGGAUAUCUAUUAGCUUUAUUUAGAGAAGGGUAUUCACAUGAGGAUCACCCAUGUAUAUACGAGGAAGUUGUG | – | – | 46.1 | 50.1
19 | UAAACGUUCUAGAAGGUGCUUUUGUUAAACAAGCAAGGAUAUAGACAUGAGGAUCACCCAUGUCUUUGAGACAUCGACAUACUU | 8.41 | 9.14 | – | –
20 | CUGAGGUCAGGAUAUGCAUGGCGGGACUUGCGUCGUGGCGUGGAGAAGGGACAUGAGGAUCACCCAUGUGGAGC | 59.8 | 57 | – | –
21 | UUAUACAUUCGAGGAUAUCGGUGAGAAAUCUUUCGAGAAGGCGAUUCAUGAUUUAUUAUCCUGGACAUGAGGAUCACCCAUGUA | – | – | 79.8 | 60.9
22 | GGGCACAUCGGAGGAUAUCAUGUAAAUACAUGAGGAUCACCCAUGUCGAUGGAGACAUCGGAGAUUGAGAAGGCCGAUGUACCG | – | – | 191 | 9.02
23 | CUAUAUAAUACCUCAUGUACAUGAGGAUCACCCAUGUUAACUUAGGAUAUAUUUAUAUUGAUAGAGUAGAAGGAAGUACUAUUU | 15.8 | 13.8 | – | –
24 | UAUAUGUCAGGAUAUUAGUUGUGUUAGAAUUUAACUUCUGCUGAGAAGGGACAUGAGGAUCACCCAUGUUCCUC | 15.9 | 21.2 | – | –

Row | Sequence | apparent Kd [1] [nM] | apparent Kd [2] [nM] | apparent Kd [3] [nM] | apparent Kd [4] [nM]
25 | ACAGAUGCUGACAUGAGGAUCACCCAUGUUAGAUUGUUAUGUCAGGAUAUUAUCUGGCAACCAGAUGAGAAGGGACCAUCUGUU | – | – | 15.6 | 7.31
26 | CUCCAUUCUGGAGGAUAUCAUAGUCGUUGACUAUGAGAAGGUUAGCUAUCUUACAUGAGGAUCACCCAUGUGAUCUACAUGGAG | – | – | 40.5 | 10.8
27 | GGAUAGCACAGAGGAUAUACGUGCUAGAGAUACUAGCAAAAUUUCCUCACAUGAGGAUCACCCAUGUAGAAGGCUGUCCUAUCG | 4.44 | 5.5 | – | –
28 | AAGCACUGAUAAUAAUGUAGAAAUACAUGAGGAUCACCCAUGUAGGAUAUCGUCAGGAAUACUGACGAGAAGGACAUACAGUGC | 16.2 | 24.7 | – | –
29 | AUCAGCUUGUCAGGAUAUGCGUGUCAACGAAAGUUGACAAUCUUAAUAACAUGAGGAUCACCCAUGUAGAAGGGACGAGCUGAU | 17.1 | 17.9 | – | –
30 | UUGCGGUAGGAGAAGGACAGAGGCUUCAUUACAUACAUGAGGAUCACCCAUGUAGGAUAUCCUACCUCACGCGGCCUCCUCCUG | 6.9 | 10.3 | – | –
31 | CGAGGUGGAGUGAGGAUAUCGUGUUCGAAAGAACGUGAGAAGGCACAUGAGGAUCACCCAUGUGAUUCUGCUCG | 45.7 | 270 | – | –
32 | AUAUUUGUUUAGAAGGACAUGAGGAUCACCCAUGUCGCUGGGCGCGGGAAACCGUGGGCGGCCAUGUAGGAUAUAGGGAGAUAU | 36.6 | 24 | – | –
33 | CAGCGAAAGUAGAAGGCAGUACUGAUACAGUACUGAGGAUAUACAUGAGGAUCACCCAUGUUCUUCAGCUGGAAAUAAAUAAAA | 8.02 | 124 | – | –
34 | AUCGUGUGAGGAUAUCGAUGUUGGACGUCUAGGUCUGAGCGCGAGAAGGCACAUGAGGAUCACCCAUGUAAUGG | 272 | 350 | – | –
35 | UGAUCGAGAGAUCUUAGAUUCUGGUAGGAUAUACAUUAUGUAUUAUAUACAUGAGGAUCACCCAUGUAGAAGGACUAGAGUCUA | 6.7 | 11.8 | – | –
36 | UCGGCCGCUGGGUUGUACGAUGACAGAAGGGCACACCGGGUGCCGCACAUGAGGAUCACCCAUGUGCAGGAUAUGUCAUCCUGA | 11.1 | 8.25 | – | –
37 | GGAUAGGACAGAGGAUAUACGUGCUAGAGAUACUAGCAAAAUUUCCUCACAUGAGGAUCACCCAUGUAGAAGGAUGUCCUAUCG | 5.3 | 7.61 | – | –
38 | AGUAUGCAGCAGGAUAUCGAUCCGCAGUAUGAUCGAGAAGGGCUGACAUGAGGAUCACCCAUGUGCGUCCUAGG | 40.1 | 167 | – | –
39 | UGGUACUAGGGAGGAUAUGGGAAGAUACAUGAGGAUCACCCAUGUUUAAGAAUGCCGAGAGGCAACUAGAAGGCCCUGGUACCU | – | – | 459 | 17.9
40 | CAGCAAAAGUAGAAGGCAGUACUGAUUCAGUACUGAGGAUAUACAUGAGGAUCACCCAUGUAUUCCAGCUGAAUAAUAAAAUAU | 5.43 | 5.63 | – | –
41 | AAGCUGACAAUAAAUAACUCAAAUACAUGAGGAUCACCCAUGUAGGAUAUGCAGUGGAAUACACUGCAGAAGGACAUAGUCAGC | 13.6 | 21.9 | – | –
42 | UUUAUAAAGAUAGGAUAUAGUAUAAUAAUUUAAUUAGAAGGAUCACACAUGAGGAUCACCCAUGUAUGAGGAUCACCCAUGUAU | 20.4 | 21.1 | – | –
43 | UUAUUAGGACAGAAGGGUAGACAUGAGGAUCACCCAUGUAAUAUAAGGUGCAGGAUAUGUAAUAAUUGAGAUUCAUCAUUUUGC | – | – | 198 | 142
44 | CAAAACAUCUCCGUGUUUGUCGAACAUGAGGAUCACCCAUGUAGAAGGCGCUUCGCGUCGCGGAGCGAGGAUAUACGCUGGAUG | 11.4 | 86.3 | – | –
45 | AUUUUGUGAGGAUAUGUGGCUUCGAUCGUAAAAUCGAGGCUACAGAAGGCACAUGAGGAUCACCCAUGUUCCUA | 19 | 205 | – | –
46 | GCUGGACGUCGAGGAUAUGGGUGUGCGAGUCUUGGCACUGGACAUGAGGAUCACCCAUGUCGCUUCCAGAAGGCGACGUCCCUA | – | – | 35.1 | 6.55
47 | AAUAACAGAGGAUAUACUAUUUUAUGUAUUUAUUAUUUUAAACAUGAGGAUCACCCAUGUAGAAGGCUGAAUAA | 19.8 | 20.7 | – | –
48 | UAAAAGUUAGGAUAUACAUGAGGAUCACCCAUGUCGCGGAACCGCGGCGAUUACUCCUGUAGAAGGAACAUCGU | 165 | 291 | – | –
